According to ChEMBL document CHEMBL3585255, “The Cephalostatins. 24. Isolation, Structure, and Cancer Cell Growth Inhibition of Cephalostatin 20” (2015):

Tests used:
Format in all cases: functional
DU-145 = test: Cytotoxicity against human DU145 cells after 48 hrs by sulforhodamine B assay; conditions: DU-145, 48 h
Outline: (§1)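 Cells in RPMI1640 with 5% fetal bovine serum were plated in 96-well plates and incubated 24 h before serial dilutions of compound were added. After 48 h exposure, cells were fixed with trichloroacetic acid and stained with sulforhodamine B, and optical density was read on a plate reader. GI50, the concentration giving 50% reduction in net protein increase, was calculated from the OD data.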

NCI-H460 = test: Cytotoxicity against human NCI-H460 cells after 48 hrs by sulforhodamine B assay; conditions: NCI-H460, 48 h; outline: as §1
[1] = Cytotoxicity against human BxPC3 cells after 48 hrs by sulforhodamine B assay; conditions: BXPC-3, 48 h; outline: as §1
SF-268 = test: Cytotoxicity against human SF268 cells after 48 hrs by sulforhodamine B assay; conditions: SF-268, 48 h; outline: as §1
MCF7 = test: Cytotoxicity against human MCF7 cells after 48 hrs by sulforhodamine B assay; conditions: MCF7, 48 h; outline: as §1
[2] = Cytotoxicity against human KM20L2 cells after 48 hrs by sulforhodamine B assay; conditions: KM-20L2, 48 h; outline: as §1

Row | Structure (SMILES) | GI50 (DU-145) | GI50 (NCI-H460) | GI50 [1] | GI50 (SF-268) | GI50 (MCF7) | GI50 [2]
1 | C[C@@H]1[C@]2(O[C@H]3C=C4[C@@H]5CC[C@H]6Cc7nc8c(nc7C[C@]6(C)[C@H]5C[C@@H](O)[C@]4(C)[C@]31O)C[C@@H]1CC[C@H]3C4=CC[C@@H]5[C@H](C)[C@@]6(OC[C@]45C(=O)C[C@@H]3[C@@]1(C)C8)OC(C)(C)C[C@H]6O)O[C@](C)(CO)C[C@H]2O [CEPHALOSTATIN 1] | 0.11 nM | 0.044 nM | 0.044 nM | 1.6 nM | 0.099 nM | 0.066 nM
2 | CO[C@H]1c2nc3c(nc2C[C@@H]2CC[C@H]4C5=CC[C@@H]6[C@H](C)[C@@]7(OC[C@]56C(=O)C[C@@H]4[C@]21C)OC(C)(C)C[C@H]7O)C[C@@]1(C)[C@@H](CC[C@H]2C4=C[C@@H]5O[C@]6(O[C@](C)(CO)C[C@H]6O)[C@@H](C)[C@]5(O)[C@@]4(C)[C@H](O)C[C@@H]21)C3 [CEPHALOSTATIN 19] | 30 nM | 5.3 nM | 3.9 nM | 78 nM | 7.4 nM | 6.1 nM
3 | C[C@@H]1C[C@]2(O[C@H]3C=C4[C@@H]5CC[C@H]6Cc7nc8c(nc7C[C@]6(C)[C@H]5C[C@@H](O)[C@]4(CO)[C@H]3[C@@H]2C)C[C@@H]2CC[C@H]3C4=C[C@@H]5O[C@]6(O[C@](C)(CO)C[C@H]6O)[C@@H](C)[C@]5(O)[C@@]4(C)[C@H](O)C[C@@H]3[C@@]2(C)C8)OC1(C)C [CEPHALOSTATIN 8] | > 1100 nM | 15 nM | 26 nM | 150 nM | 26 nM | 47 nM
4 | C[C@@H]1[C@H]2CC=C3[C@@H]4CC[C@H]5Cc6nc7c(nc6C[C@]5(C)[C@@]4(O)CC(=O)[C@@]32CO[C@]12OC(C)(C)C[C@H]2O)C[C@@H]1CC[C@H]2C3=C[C@@H]4O[C@@]5(CC[C@](C)(O)CO5)[C@@H](C)[C@]4(O)[C@@]3(C)[C@H](O)C[C@@H]2[C@@]1(C)C7 [CEPHALOSTATIN 16] | 12 nM | 0.64 nM | 0.44 nM | 5.2 nM | 1.1 nM | 0.6 nM
5 | C[C@@H]1[C@H]2C[C@@H]3O[C@@]34[C@]3(O)CC[C@H]5Cc6nc7c(nc6C[C@]5(C)C3=CC(=O)[C@]24CO[C@]12OC(C)(C)[C@@H](C)[C@H]2O)C[C@@H]1CC[C@H]2C3=C[C@@H]4O[C@]5(O[C@](C)(CO)C[C@H]5O)[C@@H](C)[C@]4(O)[C@@]3(C)[C@H](O)C[C@@H]2[C@@]1(C)C7 [CEPHALOSTATIN 15] | 140 nM | 68 nM | 50 nM | 63 nM | 45 nM | 63 nM
6 | C[C@@H]1[C@]2(O[C@H]3C=C4[C@@H]5CC[C@H]6Cc7nc8c(nc7C[C@]6(C)[C@H]5C[C@@H](O)[C@]4(C)[C@]31O)C[C@@H]1CC[C@H]3[C@@]45O[C@@H]4C[C@@H]4[C@H](C)[C@@]6(OC[C@@]45C(=O)C[C@]3(O)[C@@]1(C)C8)OC(C)(C)C[C@H]6O)O[C@](C)(CO)C[C@H]2O [CEPHALOSTATIN 4] | 31 nM | 44 nM | 36 nM | 21 nM | 43 nM | 39 nM
7 | CO[C@H]1c2nc3c(nc2C[C@@H]2CC[C@H]4C5=C[C@@H]6O[C@]7(O[C@](C)(CO)C[C@H]7O)[C@@H](C)[C@]6(O)[C@@]5(C)[C@H](O)C[C@@H]4[C@]21C)C[C@@]1(C)[C@@H](CC[C@H]2C4=CC[C@@H]5[C@H](C)[C@@]6(OC[C@]45C(=O)C[C@@H]21)OC(C)(C)C[C@H]6O)C3 [CEPHALOSTATIN 18] | 20 nM | 2.8 nM | 3.3 nM | 7.8 nM | 3.3 nM | 3.1 nM
